≈ marks a conversion by molar mass, not a printed value.
Assays:
Format in all cases: functional
[1] = test system: Mycobacteroides abscessus; assay: Antimicrobial activity against Mycobacterium abscessus NTU446 isolate after 3 to 5 days by broth microdilution method
Outline: (§1)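 Clinical isolates subcultured on Trypticase soy agar with 5% sheep blood, 30°C, 72 h. Colonies suspended in cation-supplemented Mueller-Hinton broth to a final inoculum of 5 × 10^5 CFU/ml. Twofold serial dilutions made in the same broth, final well concentrations 0.25 to 128 μg/ml. Trays incubated at 30°C; MIC read after 3 to 5 days.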

[2] = test system: Mycobacteroides abscessus; assay: Antimicrobial activity against Mycobacterium abscessus R47 isolate after 3 to 5 days by broth microdilution method; outline: as §1
[3] = test system: Mycobacteroides abscessus; assay: Antimicrobial activity against Mycobacterium abscessus CH10 isolate after 3 to 5 days by broth microdilution method; outline: as §1
[4] = test system: Mycobacteroides abscessus; assay: Antimicrobial activity against Mycobacterium abscessus after 3 to 5 days by broth microdilution method; outline: as §1
[5] = test system: Mycolicibacterium fortuitum; assay: Antimicrobial activity against Mycobacterium fortuitum V13 isolate after 3 to 5 days by broth microdilution method; outline: as §1
[6] = test system: Mycobacteroides abscessus; assay: Antimicrobial activity against Mycobacterium abscessus R54 isolate after 3 to 5 days by broth microdilution method; outline: as §1
[7] = test system: Mycobacteroides abscessus; assay: Antimicrobial activity against Mycobacterium abscessus R39 isolate after 3 to 5 days by broth microdilution method; outline: as §1
[8] = test system: Mycobacteroides abscessus; assay: Antimicrobial activity against Mycobacterium abscessus R49 isolate after 3 to 5 days by broth microdilution method; outline: as §1
[9] = test system: Mycolicibacterium fortuitum; assay: Antimicrobial activity against Mycobacterium fortuitum V61 isolate after 3 to 5 days by broth microdilution method; outline: as §1
[10] = test system: Mycobacteroides abscessus; assay: Antimicrobial activity against Mycobacterium abscessus R31 isolate after 3 to 5 days by broth microdilution method; outline: as §1
[11] = test system: Mycobacteroides abscessus; assay: Antimicrobial activity against Mycobacterium abscessus R50 isolate after 3 to 5 days by broth microdilution method; outline: as §1
[12] = test system: Mycobacteroides abscessus; assay: Antimicrobial activity against Mycobacterium abscessus R65 isolate after 3 to 5 days by broth microdilution method; outline: as §1
[13] = test system: Mycobacteroides abscessus; assay: Antimicrobial activity against Mycobacterium abscessus V120 isolate after 3 to 5 days by broth microdilution method; outline: as §1
[14] = test system: Mycolicibacterium fortuitum; assay: Antimicrobial activity against Mycobacterium fortuitum after 3 to 5 days by broth microdilution method; outline: as §1
Mycobacteroides chelonae = assay: Antimicrobial activity against Mycobacterium chelonae after 3 to 5 days by broth microdilution method; outline: as §1
[15] = test system: Mycobacteroides abscessus; assay: Antimicrobial activity against Mycobacterium abscessus NTU445 isolate after 3 to 5 days by broth microdilution method; outline: as §1
[16] = test system: Mycobacteroides abscessus; assay: Antimicrobial activity against Mycobacterium abscessus R61 isolate after 3 to 5 days by broth microdilution method; outline: as §1
[17] = test system: Mycolicibacterium fortuitum; assay: Antimicrobial activity against Mycobacterium fortuitum V146 isolate after 3 to 5 days by broth microdilution method; outline: as §1
[18] = test system: Mycobacteroides abscessus; assay: Antimicrobial activity against Mycobacterium abscessus R53 isolate after 3 to 5 days by broth microdilution method; outline: as §1
[19] = test system: Mycobacteroides abscessus; assay: Antimicrobial activity against Mycobacterium abscessus R51 isolate after 3 to 5 days by broth microdilution method; outline: as §1
[20] = test system: Mycobacteroides abscessus; assay: Antimicrobial activity against Mycobacterium abscessus NTU459 isolate after 3 to 5 days by broth microdilution method; outline: as §1

Compound | MIC [1] [µg/mL] | MIC [2] [µg/mL] | MIC [3] [µg/mL] | MIC50 [4] [µg/mL] | MIC90 [4] [µg/mL] | MIC [5] [µg/mL] | MIC [6] [µg/mL] | MIC [7] [µg/mL] | MIC [8] [µg/mL] | MIC [9] [µg/mL] | MIC [10] [µg/mL] | MIC [11] [µg/mL] | MIC [12] [µg/mL] | MIC [13] [µg/mL] | MIC50 [14] [µg/mL] | MIC90 [14] [µg/mL] | MIC50 (Mycobacteroides chelonae) [µg/mL] | MIC90 (Mycobacteroides chelonae) [µg/mL] | MIC [15] [µg/mL] | MIC [16] [µg/mL] | also measured
NC[C@H]1O[C@H](O[C@H]2[C@H](O)[C@@H](O[C@H]3O[C@H](CO)[C@@H](O)[C@H](N)[C@H]3O)[C@H](N)C[C@@H]2N)[C@H](O)[C@@H](O)[C@@H]1O [KANAMYCIN] | 8 (≈ 16.5 µM) | 8 (≈ 16.5 µM) | > 128 | 8 (≈ 16.5 µM) | 8 (≈ 16.5 µM) | > 128 | 8 (≈ 16.5 µM) | 16 (≈ 33 µM) | 4 (≈ 8.26 µM) | 32 (≈ 66 µM) | > 128 | 8 (≈ 16.5 µM) | 8 (≈ 16.5 µM) | 8 (≈ 16.5 µM) | 8 (≈ 16.5 µM) | 32 (≈ 66 µM) | 4 (≈ 8.26 µM) | 8 (≈ 16.5 µM) | 16 (≈ 33 µM) | 8 (≈ 16.5 µM) | MIC [17]: 32 µg/mL (≈ 66 µM); MIC [18]: 4 µg/mL (≈ 8.26 µM); MIC [19]: 16 µg/mL (≈ 33 µM); MIC [20]: 16 µg/mL (≈ 33 µM)
NC[C@H]1O[C@H](O[C@H]2C(O)[C@@H](O[C@H]3O[C@H](CO)[C@@H](O)[C@H](N)[C@H]3O)[C@H](N)C[C@@H]2N)[C@H](N)C[C@@H]1O (single isomer, unassigned) [TOBRAMYCIN] | 4 (≈ 8.56 µM) | 16 (≈ 34.2 µM) | > 128 | 8 (≈ 17.1 µM) | 16 (≈ 34.2 µM) | 128 (≈ 274 µM) | 32 (≈ 68.4 µM) | 32 (≈ 68.4 µM) | 16 (≈ 34.2 µM) | 64 (≈ 137 µM) | > 128 | 16 (≈ 34.2 µM) | 16 (≈ 34.2 µM) | 16 (≈ 34.2 µM) | 16 (≈ 34.2 µM) | 64 (≈ 137 µM) | 16 (≈ 34.2 µM) | 32 (≈ 68.4 µM) | 16 (≈ 34.2 µM) | 16 (≈ 34.2 µM) | MIC [17]: 64 µg/mL (≈ 137 µM); MIC [18]: 8 µg/mL (≈ 17.1 µM); MIC [19]: 32 µg/mL (≈ 68.4 µM); MIC [20]: 8 µg/mL (≈ 17.1 µM)
NCC[C@H](O)C(=O)N[C@@H]1C[C@H](N)[C@@H](O[C@H]2O[C@H](CN)[C@@H](O)[C@H](O)[C@H]2O)[C@H](O)[C@H]1O[C@H]1O[C@H](CO)[C@@H](O)[C@H](N)[C@H]1O [AMIKACIN] | 32 (≈ 54.6 µM) | 32 (≈ 54.6 µM) | > 128 | 16 (≈ 27.3 µM) | 32 (≈ 54.6 µM) | 4 (≈ 6.83 µM) | 32 (≈ 54.6 µM) | 64 (≈ 109 µM) | 32 (≈ 54.6 µM) | 4 (≈ 6.83 µM) | > 128 | 32 (≈ 54.6 µM) | 32 (≈ 54.6 µM) | 32 (≈ 54.6 µM) | 1 (≈ 1.71 µM) | 4 (≈ 6.83 µM) | 8 (≈ 13.7 µM) | 8 (≈ 13.7 µM) | 32 (≈ 54.6 µM) | 32 (≈ 54.6 µM) | MIC [17]: 4 µg/mL (≈ 6.83 µM); MIC [18]: 32 µg/mL (≈ 54.6 µM); MIC [19]: 32 µg/mL (≈ 54.6 µM); MIC [20]: 32 µg/mL (≈ 54.6 µM)
